Data: ChEMBL document CHEMBL2331117 (J Med Chem, 2013)

Legend:
[1] = molecular target: RAC-alpha serine/threonine-protein kinase (Homo sapiens, UniProt P31749); experiment: Inhibition of AKT1 (unknown origin)
Mus musculus [2] = experiment: In vivo inhibition of mTORC2-mediated phosphorylation of AKT at […] in human PC3 cells xenografted into athymic nude mouse at 100 mg/kg, po after 32 hrs by Western blotting analysis relative to control; assay type: functional; conditions: PC-3, 32 h
Procedure, shortened: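 Human PC-3 cells were implanted subcutaneously into the hindflank of male nude mice aged 5−8 weeks, at 3 × 10^6 cells (passages 10−14, >95% viability) in ice-cold HBSS. At a tumor size of 200−500 mg, mice got one oral 100 mg/kg dose. Tumors were taken at 1, 4, 8, 16, 24 and 32 h. Lysates (n = 5 per group) were pooled, and phospho-AKT (T308) was read by Western blot, normalized to α-tubulin.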

[3] = molecular target: DNA-dependent protein kinase catalytic subunit (Homo sapiens, UniProt P78527); experiment: Inhibition of DNA-PK (unknown origin)
Mus musculus [4] = experiment: In vivo inhibition of mTORC2-mediated phosphorylation of AKT at serine 473 in human MCF7 cells xenografted into athymic nude mouse at 100 mg/kg, po after 24 hrs by Western blotting analysis relative to control; assay type: functional; conditions: MCF7, 24 h
Procedure, shortened: (§1)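 MCF-7 cells (DMEM, 10% FBS) were implanted subcutaneously at 5 × 10^6 cells in 50% cold HBSS/50% growth-factor-reduced matrigel into the hindflank of 5−8 week old female nude mice. At tumor size 40−150 mg, mice received a single oral dose of 100 mg/kg. Tumor lysates were pooled per group. Phospho-AKT (S473, T308), p70S6K (T389), S6 (S240/244) and 4E-BP1 (T37/46) were measured by Western blot normalized to α-tubulin.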

[5] = molecular target: Phosphatidylinositol 4,5-bisphosphate 3-kinase catalytic subunit delta isoform (Homo sapiens, UniProt O00329); experiment: Inhibition of PI3Kdelta (unknown origin)
[6] = Plasma concentration in athymic mouse plasma xenografted with human MCF7 cells at 100 mg/kg, po after 1 hr; assay type: ADME, organism-based; parameters: dose 100 mg/kg, route oral
Procedure, shortened: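 MCF-7 cells (5 × 10^6, in 50% cold HBSS/50% growth-factor-reduced matrigel) were implanted subcutaneously in the hindflank of 5–8 week old female nude mice. At 40–150 mg tumour size, mice received a single oral dose of 100 mg/kg, and plasma was sampled at the listed times after dosing.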

Mus musculus [7] = experiment: In vivo inhibition of mTORC2-mediated phosphorylation of AKT at serine 473 in human MCF7 cells xenografted into athymic nude mouse at 100 mg/kg, po after 32 hrs by Western blotting analysis relative to control; assay type: functional; conditions: MCF7, 32 h; procedure, shortened: as §1
[8] = Plasma concentration in athymic mouse plasma xenografted with human PC3 cells at 100 mg/kg, po after 8 hrs; assay type: ADME, organism-based, PC-3; parameters: dose 100 mg/kg, route oral
Mus musculus [9] = experiment: In vivo inhibition of mTORC1-mediated phosphorylation of 4EBP1 at ([…]) in human MCF7 cells xenografted into athymic nude mouse at 100 mg/kg, po after 16 hrs by Western blotting analysis relative to control; assay type: functional; conditions: MCF7, 16 h
[10] = Plasma protein binding in monkey at 5 uM; assay type: ADME, cell-free, Macaca mulatta; conditions: rhesus monkey, read-out: PPB (converted)
[11] = Metabolic stability in mouse liver microsomes after 30 mins; assay type: ADME, Microsome; conditions: read-out: Stability
[12] = molecular target: Receptor-type tyrosine-protein kinase FLT3 (Homo sapiens, UniProt P36888); experiment: Inhibition of FLT3 (unknown origin)
Mus musculus [13] = experiment: Toxicity in athymic nude mouse assessed as body weight gain at 50 mg/kg, po relative to control; assay type: organism-based; parameters: dose 50 mg/kg, route oral; conditions: in vivo
[14] = molecular target: Voltage-gated inwardly rectifying potassium channel KCNH2 (Homo sapiens, UniProt Q12809); experiment: Activity at human ERG by patch clamp technique
Procedure, shortened: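 hERG current measured by manual patch clamp.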

[15] = Drug uptake in tumor of athymic mouse xenografted with human PC3 cells at 100 mg/kg, po after 32 hrs; assay type: ADME, organism-based, Neoplasm, PC-3; parameters: dose 100 mg/kg, route oral; conditions: in vivo, BLD = below limit of detection
Procedure, shortened: (§2)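 PC-3 cells (3 × 10⁶, passages 10–14, in ice-cold HBSS) were implanted sc in 5–8 week old male nude mice. Tumors of 200–500 mg received a single oral 100 mg/kg dose. Plasma and tumor were collected at 1, 4, 8, 16, 24 and 32 h and homogenized in buffer. Lysates were pooled per group (n = 5), and phospho-proteins were measured by Western blot normalized to α-tubulin.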

Mus musculus [16] = experiment: In vivo inhibition of mTORC1-mediated phosphorylation of 4EBP1 at ([…]) in human PC3 cells xenografted into athymic nude mouse at 100 mg/kg, po after 1 hr by Western blotting analysis relative to control; assay type: functional; conditions: PC-3, 1 h
Procedure, shortened: (§3)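 PC-3 cells grown in DMEM with 20% FBS were implanted subcutaneously at 3 × 10^6 cells in ice-cold HBSS into the hindflank of 5−8 week old male nude mice. At tumor size 200−500 mg, mice received a single oral dose of 100 mg/kg. Plasma and tumors were collected at 1, 4, 8, 16, 24 and 32 h. Tumor lysates from each group (n = 5) were pooled. Phospho-proteins were quantified by Western blot and normalized to α-tubulin.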

[17] = Plasma protein binding in rat at 5 uM; assay type: ADME, cell-free; conditions: read-out: PPB (converted)
Mus musculus [18] = experiment: In vivo inhibition of mTORC2-mediated phosphorylation of AKT at serine 473 in human MCF7 cells xenografted into athymic nude mouse at 100 mg/kg, po after 4 hrs by Western blotting analysis relative to control; assay type: functional; conditions: MCF7, 4 h; procedure, shortened: as §1
Mus musculus [19] = experiment: In vivo inhibition of mTORC1-mediated phosphorylation of 4EBP1 at ([…]) in human PC3 cells xenografted into athymic nude mouse at 100 mg/kg, po after 32 hrs by Western blotting analysis relative to control; assay type: functional; conditions: PC-3, 32 h; procedure, shortened: as §3
Mus musculus [20] = experiment: In vivo inhibition of mTORC2-mediated phosphorylation of AKT at […] in human MCF7 cells xenografted into athymic nude mouse at 100 mg/kg, po after 32 hrs by Western blotting analysis relative to control; assay type: functional; conditions: MCF7, 32 h; procedure, shortened: as §1
[21] = Half life in cynomolgus monkey at 3 mg/kg, iv; assay type: ADME, organism-based, Macaca fascicularis; parameters: dose 3 mg/kg, route intravenous; conditions: in vivo
Procedure, shortened: (§4)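 Single-dose PK: female athymic nude mice (10 mg/kg), female CD rats and male beagle dogs (3 mg/kg), male cynomolgus monkeys (3 mg/kg), given iv and by oral gavage. Solution in EPW (5% ethanol/45% PEG400/water), with 1:2 HCl (m/m) for mouse, rat and dog and 1:1.5 HCl (m/m) for monkey. Plasma levels followed over 24 h.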

Plasma = experiment: Plasma concentration in athymic mouse plasma xenografted with human PC3 cells at 100 mg/kg, po after 24 hrs; assay type: ADME, organism-based, PC-3; parameters: dose 100 mg/kg, route oral; conditions: in vivo, BLD = below limit of detection
[22] = AUC (0 to infinity) in Beagle dog at 3 mg/kg, iv; assay type: ADME, organism-based, Canis lupus familiaris; parameters: time infinity, dose 3 mg/kg, route intravenous; conditions: plasma; procedure, shortened: as §4
[23] = Cmax in cynomolgus monkey at 3 mg/kg, po; assay type: ADME, organism-based, Macaca fascicularis; parameters: dose 3 mg/kg, route oral; conditions: in vivo; procedure, shortened: as §4
[24] = AUC (0 to infinity) in Beagle dog at 3 mg/kg, po; assay type: ADME, organism-based, Canis lupus familiaris; parameters: time infinity, dose 3 mg/kg, route oral; conditions: plasma; procedure, shortened: as §4
[25] = Drug uptake in tumor of athymic mouse xenografted with human PC3 cells at 100 mg/kg, po after 8 hrs; assay type: ADME, organism-based, Neoplasm, PC-3; parameters: dose 100 mg/kg, route oral; conditions: read-out: Drug uptake; procedure, shortened: as §2
Mus musculus [26] = experiment: In vivo inhibition of mTORC2-mediated phosphorylation of AKT at […] in human MCF7 cells xenografted into athymic nude mouse at 100 mg/kg, po after 24 hrs by Western blotting analysis relative to control; assay type: functional; conditions: MCF7, 24 h; procedure, shortened: as §1

Chain of DNA-dependent protein kinase catalytic subunit (P78527 whole entry): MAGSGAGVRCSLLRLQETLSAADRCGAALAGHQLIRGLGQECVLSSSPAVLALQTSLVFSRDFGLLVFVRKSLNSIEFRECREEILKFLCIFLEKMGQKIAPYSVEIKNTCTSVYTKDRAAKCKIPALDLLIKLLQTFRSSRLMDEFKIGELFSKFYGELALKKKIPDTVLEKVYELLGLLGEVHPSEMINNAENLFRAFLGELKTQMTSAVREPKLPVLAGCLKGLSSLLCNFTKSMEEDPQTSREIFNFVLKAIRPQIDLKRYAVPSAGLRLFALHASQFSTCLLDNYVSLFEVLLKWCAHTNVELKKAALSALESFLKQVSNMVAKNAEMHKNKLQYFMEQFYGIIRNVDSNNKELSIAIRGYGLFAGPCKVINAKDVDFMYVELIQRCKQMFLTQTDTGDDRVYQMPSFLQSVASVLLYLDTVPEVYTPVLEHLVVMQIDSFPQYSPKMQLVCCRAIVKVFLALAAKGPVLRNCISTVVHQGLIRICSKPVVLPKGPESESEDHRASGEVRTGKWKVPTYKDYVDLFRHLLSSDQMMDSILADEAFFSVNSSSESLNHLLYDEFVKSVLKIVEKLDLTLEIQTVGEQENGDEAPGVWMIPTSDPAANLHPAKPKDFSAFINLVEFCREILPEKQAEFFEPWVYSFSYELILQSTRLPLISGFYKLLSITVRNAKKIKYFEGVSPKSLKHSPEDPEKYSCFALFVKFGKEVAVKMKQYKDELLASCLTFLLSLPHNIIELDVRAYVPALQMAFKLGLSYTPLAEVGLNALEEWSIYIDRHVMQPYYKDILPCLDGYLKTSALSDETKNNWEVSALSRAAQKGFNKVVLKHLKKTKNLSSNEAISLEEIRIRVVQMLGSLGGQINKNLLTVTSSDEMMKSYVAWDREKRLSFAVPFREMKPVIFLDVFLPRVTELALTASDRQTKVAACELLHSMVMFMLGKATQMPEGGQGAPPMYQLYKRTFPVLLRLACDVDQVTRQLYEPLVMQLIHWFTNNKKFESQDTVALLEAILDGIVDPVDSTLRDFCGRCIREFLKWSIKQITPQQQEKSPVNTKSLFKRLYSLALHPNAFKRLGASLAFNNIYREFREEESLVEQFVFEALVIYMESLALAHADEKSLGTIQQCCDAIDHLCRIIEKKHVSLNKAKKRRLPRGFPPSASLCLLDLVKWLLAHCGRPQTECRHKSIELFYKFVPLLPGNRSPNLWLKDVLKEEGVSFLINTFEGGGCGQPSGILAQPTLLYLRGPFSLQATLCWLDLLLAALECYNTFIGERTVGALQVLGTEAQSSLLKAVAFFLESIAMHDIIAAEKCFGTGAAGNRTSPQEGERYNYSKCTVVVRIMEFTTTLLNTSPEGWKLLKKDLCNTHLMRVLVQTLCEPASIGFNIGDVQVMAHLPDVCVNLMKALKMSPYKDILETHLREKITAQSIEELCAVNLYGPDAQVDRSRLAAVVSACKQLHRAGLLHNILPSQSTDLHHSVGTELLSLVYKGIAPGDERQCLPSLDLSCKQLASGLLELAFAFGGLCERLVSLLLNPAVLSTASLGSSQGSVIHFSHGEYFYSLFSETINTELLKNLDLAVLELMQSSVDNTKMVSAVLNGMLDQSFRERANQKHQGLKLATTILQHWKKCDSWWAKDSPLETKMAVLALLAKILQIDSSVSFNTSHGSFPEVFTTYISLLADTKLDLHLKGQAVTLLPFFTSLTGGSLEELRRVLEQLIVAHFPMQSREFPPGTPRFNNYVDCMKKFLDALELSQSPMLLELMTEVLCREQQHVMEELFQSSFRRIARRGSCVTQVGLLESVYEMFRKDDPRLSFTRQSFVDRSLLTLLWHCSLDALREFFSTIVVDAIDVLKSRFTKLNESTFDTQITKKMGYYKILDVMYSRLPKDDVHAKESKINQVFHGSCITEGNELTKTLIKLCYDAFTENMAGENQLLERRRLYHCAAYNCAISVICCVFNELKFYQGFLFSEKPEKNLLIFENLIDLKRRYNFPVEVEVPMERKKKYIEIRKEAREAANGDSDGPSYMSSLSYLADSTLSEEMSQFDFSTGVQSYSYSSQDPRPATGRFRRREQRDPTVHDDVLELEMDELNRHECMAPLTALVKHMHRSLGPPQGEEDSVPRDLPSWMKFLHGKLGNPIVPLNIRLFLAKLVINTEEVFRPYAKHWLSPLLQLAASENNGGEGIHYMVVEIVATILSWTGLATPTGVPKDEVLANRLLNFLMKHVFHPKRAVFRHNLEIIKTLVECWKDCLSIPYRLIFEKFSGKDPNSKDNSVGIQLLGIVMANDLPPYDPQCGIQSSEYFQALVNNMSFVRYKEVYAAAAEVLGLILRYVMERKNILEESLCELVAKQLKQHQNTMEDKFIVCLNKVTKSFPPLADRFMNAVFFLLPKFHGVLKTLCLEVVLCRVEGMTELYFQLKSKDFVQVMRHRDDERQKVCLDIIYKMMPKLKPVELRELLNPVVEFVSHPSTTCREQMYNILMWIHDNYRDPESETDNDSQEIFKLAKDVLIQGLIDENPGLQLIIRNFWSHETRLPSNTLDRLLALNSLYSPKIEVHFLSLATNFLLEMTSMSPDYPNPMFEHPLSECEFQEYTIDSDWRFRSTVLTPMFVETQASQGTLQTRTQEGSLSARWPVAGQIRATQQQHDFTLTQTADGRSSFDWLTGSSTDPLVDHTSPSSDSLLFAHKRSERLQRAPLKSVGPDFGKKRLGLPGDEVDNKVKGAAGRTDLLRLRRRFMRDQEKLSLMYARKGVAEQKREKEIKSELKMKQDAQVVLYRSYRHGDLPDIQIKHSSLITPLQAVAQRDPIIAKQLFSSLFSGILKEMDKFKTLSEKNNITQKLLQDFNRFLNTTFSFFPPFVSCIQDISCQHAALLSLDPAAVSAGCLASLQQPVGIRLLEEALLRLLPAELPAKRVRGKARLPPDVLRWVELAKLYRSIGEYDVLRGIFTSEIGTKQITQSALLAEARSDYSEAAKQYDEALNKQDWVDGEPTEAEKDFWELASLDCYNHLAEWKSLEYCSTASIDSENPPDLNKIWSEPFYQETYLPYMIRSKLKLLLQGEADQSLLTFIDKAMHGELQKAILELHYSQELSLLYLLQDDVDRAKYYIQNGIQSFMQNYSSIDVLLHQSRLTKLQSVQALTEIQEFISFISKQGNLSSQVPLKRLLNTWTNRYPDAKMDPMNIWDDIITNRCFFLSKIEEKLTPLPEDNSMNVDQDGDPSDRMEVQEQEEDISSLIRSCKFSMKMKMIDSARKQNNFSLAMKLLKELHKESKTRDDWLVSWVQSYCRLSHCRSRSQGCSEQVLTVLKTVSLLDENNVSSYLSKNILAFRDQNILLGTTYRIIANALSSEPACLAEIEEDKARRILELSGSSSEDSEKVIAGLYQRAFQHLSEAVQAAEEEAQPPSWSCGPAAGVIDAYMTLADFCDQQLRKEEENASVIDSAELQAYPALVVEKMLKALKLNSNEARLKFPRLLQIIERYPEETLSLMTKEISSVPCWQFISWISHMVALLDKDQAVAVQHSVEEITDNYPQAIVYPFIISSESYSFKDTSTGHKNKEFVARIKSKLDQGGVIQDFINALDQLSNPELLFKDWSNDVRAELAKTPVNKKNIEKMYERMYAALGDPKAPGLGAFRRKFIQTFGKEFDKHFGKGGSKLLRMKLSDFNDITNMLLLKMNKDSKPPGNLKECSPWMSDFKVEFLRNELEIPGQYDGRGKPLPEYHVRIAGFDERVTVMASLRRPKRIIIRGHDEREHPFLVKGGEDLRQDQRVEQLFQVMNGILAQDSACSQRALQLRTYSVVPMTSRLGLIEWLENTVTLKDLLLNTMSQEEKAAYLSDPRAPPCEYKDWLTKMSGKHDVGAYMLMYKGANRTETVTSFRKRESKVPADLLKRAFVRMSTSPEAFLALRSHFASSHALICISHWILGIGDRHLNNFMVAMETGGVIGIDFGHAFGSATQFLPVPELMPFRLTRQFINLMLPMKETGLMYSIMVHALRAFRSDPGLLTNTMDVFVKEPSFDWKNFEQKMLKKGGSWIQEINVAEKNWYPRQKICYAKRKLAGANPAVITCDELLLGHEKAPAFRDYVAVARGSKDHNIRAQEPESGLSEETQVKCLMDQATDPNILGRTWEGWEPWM
Chain of Phosphatidylinositol 4,5-bisphosphate 3-kinase catalytic subunit delta isoform (O00329 whole entry, canonical isoform): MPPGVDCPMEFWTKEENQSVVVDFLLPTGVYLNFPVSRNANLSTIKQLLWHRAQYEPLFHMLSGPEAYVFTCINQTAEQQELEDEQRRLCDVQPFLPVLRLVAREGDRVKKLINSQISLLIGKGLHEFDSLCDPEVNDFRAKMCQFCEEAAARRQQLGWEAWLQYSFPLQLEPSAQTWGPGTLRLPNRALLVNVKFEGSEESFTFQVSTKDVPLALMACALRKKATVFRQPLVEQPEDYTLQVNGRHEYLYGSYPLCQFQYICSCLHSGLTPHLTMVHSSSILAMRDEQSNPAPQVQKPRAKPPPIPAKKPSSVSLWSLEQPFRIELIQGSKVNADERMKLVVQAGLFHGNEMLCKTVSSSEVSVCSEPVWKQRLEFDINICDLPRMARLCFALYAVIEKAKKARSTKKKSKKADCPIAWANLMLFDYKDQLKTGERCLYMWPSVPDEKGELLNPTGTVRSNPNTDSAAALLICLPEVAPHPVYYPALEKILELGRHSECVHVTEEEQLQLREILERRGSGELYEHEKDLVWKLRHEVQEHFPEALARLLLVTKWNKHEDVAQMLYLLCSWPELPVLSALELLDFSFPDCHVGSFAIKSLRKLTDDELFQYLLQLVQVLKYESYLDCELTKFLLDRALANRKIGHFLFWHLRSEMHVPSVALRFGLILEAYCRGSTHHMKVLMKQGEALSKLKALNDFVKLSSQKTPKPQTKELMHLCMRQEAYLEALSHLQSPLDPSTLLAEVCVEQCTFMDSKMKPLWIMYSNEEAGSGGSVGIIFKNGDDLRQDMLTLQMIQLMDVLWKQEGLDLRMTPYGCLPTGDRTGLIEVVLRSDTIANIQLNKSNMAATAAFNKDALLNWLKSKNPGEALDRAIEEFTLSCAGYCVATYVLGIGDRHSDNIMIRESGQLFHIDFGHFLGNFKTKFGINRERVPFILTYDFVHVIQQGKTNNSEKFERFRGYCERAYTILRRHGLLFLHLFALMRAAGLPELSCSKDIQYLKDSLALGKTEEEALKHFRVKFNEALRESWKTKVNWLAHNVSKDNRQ

## Cc1c(C(=O)N2CCOc3ccc(-c4ccc(N)nc4)cc3C2)ccc(S(C)(=O)=O)c1F
[1]
  IC50: > 3.5 µM
Mus musculus [2]
  inhibition in vivo at 100 mg/kg: -3%
[3]
  IC50: 8.83 µM
Mus musculus [4]
  inhibition in vivo at 100 mg/kg: -49%
[5]
  IC50: > 5 µM
[6]
  concentration at 1 h: 34.4 µM
Mus musculus [7]
  inhibition in vivo at 100 mg/kg: 11%
[8]
  concentration at 8 h: 26.7 µM
Mus musculus [9]
  inhibition in vivo at 100 mg/kg: 56%
[10]
  fraction unbound at 5 µM: 0.1
[11]
  remaining at 0.5 h: 78%
[12]
  IC50: > 3.5 µM
Mus musculus [13]
  Activity: 2.2%
[14]
  Activity: 15.9 µM
[15]
  Drug uptake: BLD
Mus musculus [16]
  inhibition in vivo at 100 mg/kg: 94%
[17]
  fraction unbound at 5 µM: 0.15
Mus musculus [18]
  inhibition in vivo at 100 mg/kg: 87%
Mus musculus [19]
  inhibition in vivo at 100 mg/kg: 33%
Mus musculus [20]
  inhibition in vivo at 100 mg/kg: 10%
[21]
  half-life: 51.6 min
Plasma
  Cp: BLD
[22]
  AUC(0-inf): 11 µM·h
[23]
  Cmax: 0.25 µM
[24]
  AUC(0-inf): 7.66 µM·h
[25]
  concentration at 8 h: 25.5 µM
Mus musculus [26]
  inhibition in vivo at 100 mg/kg: -39%
